Assay results as given in paper PMC6733264 (ACS chemical biology, 2019).
Square brackets hold non-standard residues; d marks the D form. Ends that are not written are not given here. PEG = not defined here

Columns and labels:
[1] = test system: HEK293 cells transiently transfected with BRAF^G469A; experiment: Immunoblot of MAPK signaling in transiently transfected HEK293 cells; assay type: cell-based, human; conditions: for BRAF activity (phospho-MEK1/2): 0, 10, 25, 50, 75, 100 μM for 4 hr, 48 hr post-transfection
[2] = test system: p61 BRAF^V600E in HEK293 cells; experiment: Immunoblot of HEK293 cells transfected with p61-BRAF^V600E; assay type: cell-based, human; conditions: increasing concentrations, 4 hr
In short: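 HEK293 cells were transiently transfected with 6X-His/FLAG-tagged p61-BRAF V600E in pcDNA4/TO. p61 is an aberrantly spliced BRAF of about 61 kDa. Cells were exposed to increasing concentrations of the TAT-tagged test peptide for 4 hr, then lysates were immunoblotted.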

[3] = test system: HEK293 cells transiently transfected with BRAF^WT; experiment: Immunoblot of MAPK signaling in transiently transfected HEK293 cells; assay type: cell-based, human; conditions: for BRAF activity (phospho-MEK1/2): 0, 10, 25, 50, 75, 100 μM for 4 hr, 48 hr post-transfection
HCT-15 cells = experiment: WST cell viability assay; assay type: cell-based, human; conditions: concentrations up to 100 μM, 48 hr
HCT116 cells = experiment: WST cell viability assay; assay type: cell-based, human; conditions: concentrations up to 100 μM, 48 hr
[4] = target: full-length (FL) BRAF^G469A (Homo sapiens, UniProt P15056, G469A); experiment: ELISA kinase assay of purified full-length BRAF, probing phosphorylated MEK; assay type: biochemical
full-length (FL) BRAF^WT = full-length (FL) BRAF^WT (Homo sapiens, UniProt P15056); experiment: as above; assay type: biochemical
full-length (FL) BRAF^WT, sequence (P15056 whole entry): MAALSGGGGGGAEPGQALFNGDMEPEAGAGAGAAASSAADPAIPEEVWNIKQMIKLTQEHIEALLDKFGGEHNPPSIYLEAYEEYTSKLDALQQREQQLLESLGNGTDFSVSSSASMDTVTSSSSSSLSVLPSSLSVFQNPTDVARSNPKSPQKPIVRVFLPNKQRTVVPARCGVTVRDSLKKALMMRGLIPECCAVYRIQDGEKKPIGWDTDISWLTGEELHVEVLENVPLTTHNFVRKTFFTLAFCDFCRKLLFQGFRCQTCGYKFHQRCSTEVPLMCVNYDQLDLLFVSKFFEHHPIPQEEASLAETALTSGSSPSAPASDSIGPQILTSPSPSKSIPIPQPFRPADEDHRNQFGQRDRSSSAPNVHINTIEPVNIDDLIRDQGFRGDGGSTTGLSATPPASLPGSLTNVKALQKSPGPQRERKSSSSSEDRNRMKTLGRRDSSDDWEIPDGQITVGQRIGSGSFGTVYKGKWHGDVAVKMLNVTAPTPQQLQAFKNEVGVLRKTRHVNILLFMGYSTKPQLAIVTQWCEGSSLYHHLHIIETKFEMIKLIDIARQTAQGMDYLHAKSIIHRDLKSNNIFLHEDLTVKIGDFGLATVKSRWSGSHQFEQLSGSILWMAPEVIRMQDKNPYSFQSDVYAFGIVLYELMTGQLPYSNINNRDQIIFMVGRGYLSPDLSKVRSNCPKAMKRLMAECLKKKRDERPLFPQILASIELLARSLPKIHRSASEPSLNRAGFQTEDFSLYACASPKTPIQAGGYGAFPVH

full-length (FL) BRAF^G469A, sequence (P15056 whole entry G469A): as the sequence (P15056 whole entry) above, with G469A counted along it

## TAT-braftide (GRKKRRQRRRPQ[PEG]TRHVNILLFM; reading uncertain; also: PEG linker between TAT and braftide)
[1]
  BRAF activity (phospho-MEK1/2): significantly reduced the activity of BRAF in a dose-dependent manner
[1]; 0-100 μM for 4 hr
  protein levels of overexpressed BRAF and endogenous MEK1: markedly decreased in a dose-dependent manner
[2]
  pMEK and pERK levels: decrease in both pMEK and pERK levels
[3]; immunoblot
  BRAF activity (phospho-MEK1/2): significantly reduced the activity of BRAF in a dose-dependent manner
[3]; 0-100 μM for 4 hr, immunoblot
  protein levels of overexpressed BRAF and endogenous MEK1: markedly decreased in a dose-dependent manner
[3]; pre-treatment with 75 μM for 2 h, then dabrafenib 1 hr
  paradoxical effect caused by lower doses of dabrafenib: abrogated the paradoxical effect

## GRKKRRQRRRPQ [TAT peptide, reference compound]
[1]
  BRAF activity (phospho-MEK1/2): no inhibition effect was observed
[3]; immunoblot
  BRAF activity (phospho-MEK1/2): no inhibition effect was observed
HCT-15 cells
  cell death: no cell death was observed
HCT116 cells
  cell death: no cell death was observed

## CC(C)(C)c1nc(-c2cccc(NS(=O)(=O)c3c(F)cccc3F)c2F)c(-c2ccnc(N)n2)s1 [dabrafenib, reference compound]
[3]; 0-10 μM for 1 hr, activates MAPK signaling at lower concentrations
  concentration at which dabrafenib alone acts as an inhibitor of MAPK signaling: above 10 μM

## THHVNILLFM [R/H-braftide]
[4]
  IC50: 0.625 to 3.34 µM
full-length (FL) BRAF^WT
  IC50: 2.49 to 4.98 µM
